PLCg1 inh – PLC-gamma1 enzyme inhibitors, primary screen, biochemical, fluorescence, purified enzyme; fluorogenic substrate; inhibition, % at 12.2 µM; hit rate 0.84% among 370,000; AID 720700, 2013; in the data active means inhibition above about 9.5%
PLC-beta3 inh – human PLC-beta3 inhibitors, primary screen, biochemical, fluorescence. 1-phosphatidylinositol 4,5-bisphosphate phosphodiesterase beta-3 (Homo sapiens), Q01970. Purified PLC-beta3, fluorogenic substrate. inhibition, % at 12.2 µM. hit rate 0.18% among 370,000. AID 720704, 2013;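 further: 0% = median of compound wells on plate and 100% = full blocker control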
NTR1 agonist – agonists of human NTR1, primary screen, imaging, U2OS cells, beta-arrestin-GFP, high content. NTR1-U2OS beta-arrestin-GFP spot imaging, agonist mode. AID 493036, 2011. hit rate 0.17% among 330,000. Neurotensin receptor type 1 (Homo sapiens), P30989. activation, % at 20 µM;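 active means activation at or above 40% of the spot to cytoplasm intensity ratio, with at least 20 cells analyzed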;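 further: 0% = DMSO without peptide and 100% = 100 nM NTR1 peptide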
Arrestin-AP2 inh – inhibitors of beta-arrestin/AP2 binding, primary screen, biochemical, GPCR trafficking, flow cytometry. inhibition, % at 10 µM. FITC-arrestin peptide / GST-AP2 beads; AP2 beta2 appendage carries R879A mutation. hit rate 0.31% among 340,000;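 active means inhibition above a set limit, near 3 SD of compounds lacking own fluorescence, cut at about 54% in these data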;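 further: plate controls were DMSO wells for no effect and 5 µM unlabelled arrestin peptide for full effect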
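Material – GST-tagged AP2 beta2-adaptin appendage (R879A) on 4 µm glutathione beads · Probe or stimulus – fluorescein-tagged arrestin peptide at 50 nM final · Timing – 12 min plus 1 h, RT · Detection – bead flow cytometry, FITC channel · Read-out basis – inhibition as reduced fluorescein signal on beads, percent · Medium – PBS plus Tween 20 (0.05%) and BSA (0.1%)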
PLCgamma1 ctr – PLC-gamma1 enzyme inhibitors, counter-screen for PLC-beta3 inhibitor project, biochemical, fluorescence. shares compounds with PLCg1 inh. purified PLC-gamma1, fluorogenic substrate. inhibition, % at 12.3 µM. hit rate 3.1% among 3,300. AID 743258, 2014; in the data active means inhibition above about 9.5%
PLCbeta3 conf – PLC-beta3 inhibitor confirmation, biochemical, fluorescence, purified enzyme; shares compounds with PLCg1 inh; fluorogenic substrate fluorescence; inhibition, % at 12.3 µM; hit rate 1% among 3,300
* marks the source's active call; other numbers are inactive results; / = no result given. The list is not random: actives were taken first. Their share in the collection is about 1.3%. Unless noted, no stated cut-off is given here; in the data, active means inhibition above about 11%; inactive means the rest.

SMILES | PLCg1 inh | PLC-beta3 inh | NTR1 agonist | Arrestin-AP2 inh | PLCgamma1 ctr | PLCbeta3 conf
CCOC(=O)Cc1csc(SCC(=O)c2c(N)n(CC(C)C)c(=O)n(C)c2=O)n1 | 10.4* | 0.3 | -4.1 | 5.4 | -2.0 | 2.1
Cc1nn(C)c(Cl)c1CN1CCCC(CCC(=O)NCc2ccccc2F)C1 (stereo not drawn) | -0.5 | -1.7 | 0.0 | -6.8 | / | /
CC(C)N(C(=O)[C@H]1C[C@H](CC(=O)NCCN2CCOCC2)C(=O)N2CCc3c([nH]c4ccc(Cl)cc34)[C@]12C)C(C)C | 9.9* | 3.4 | -0.3 | 22.4 | -7.3 | -1.3
CC(C)(C)c1ccc(/C=N/NC(=S)NC2CCCCC2)cc1 | 11.2* | 5.9 | 1.5 | 19.4 | 0.6 | -3.7
O=C(Nc1ncc2c(n1)CC(c1cccc(Cl)c1)CC2=O)c1ccco1 (stereo not drawn) | 18.7* | -3.6 | -0.6 | 5.6 | -6.5 | -1.7
Cc1ccc(NS(=O)(=O)c2ccc3c(c2)CCN3C(=O)CCC(=O)O)cc1Cl | 2.0 | -6.1 | -1.0 | 3.1 | / | /
CCN(CC(=O)Nc1ccccc1C(F)(F)F)C(=O)c1oc2c(Cl)cccc2c1C | 12.7* | 6.5 | 5.6 | -16.0 | 4.3 | -0.6
O=C(Cc1ccc(NC(=O)C2CCCN(C(=O)C3CCCCC3)C2)cc1)Nc1ccc(C(=O)N2CCOCC2)cc1 (stereo not drawn) | 10.3* | 9.2 | / | -18.8 | -4.8 | -0.4
Nc1ccc(N2CCOCC2)c2nonc12 | 31.0* | -12.3 | 0.8 | 11.1 | -3.9 | -1.4
COCCCNC(=O)c1ccc(Cn2c(=O)c3ccccc3n(Cc3ccc([N+](=O)[O-])cc3)c2=O)cc1 | 1.6 | 1.4 | / | / | / | /
O=C(N/N=C/c1c[nH]c2ccccc12)C1CC1c1ccccc1 (stereo not drawn) | 1.0 | -2.7 | 22.8 | 0.3 | / | /
Cc1cccc(OCC(=O)NNc2c3ccccc3nc3ccccc23)c1 | -53.6 | -76.5 | 35.9 | 0.8 | / | /
COC(=O)[C@]12C[C@H](CC(=O)NCCCCc3ccccc3)C(=O)N(CCC3=CCCCC3)C1=C[C@H](C(C)C)O[C@@H]2C1CC1 | 3.4 | 3.2 | / | / | / | /
O=C(c1ccc(CSc2nc3ccncc3[nH]2)cc1)N1CCN(c2cccc(Cl)c2)CC1 | 16.1* | 2.4 | 7.3 | 3.5 | 1.7 | 0.6
O=C(Nc1ccccc1N1CCCCC1)c1ccc(F)cc1 | -1.5 | 2.0 | 1.0 | -2.5 | / | /
CCc1nc2c(OCc3ccc(Cl)cc3Cl)cccn2c1N(C)C(=O)c1ccccc1F | 3.9 | 10.8* | / | / | -3.7 | -4.3
COc1ccccc1NC(=O)Nc1ncccc1C | 2.2 | 4.7 | -0.5 | 2.8 | / | /
CCOC(=O)C(C)C1(O)c2ccccc2-c2ncccc21 (stereo not drawn) | 11.8* | -21.6 | 0.5 | -0.3 | -4.5 | -1.7
O=S(=O)(NC1CCCC1)c1ccccc1Br | 8.6 | 15.6* | -0.6 | -6.0 | -0.9 | -0.3
COc1cccc(CNn2c(-c3cccc(C)c3)nc3ccccc3c2=O)c1 | 5.4 | 11.3* | 5.3 | -6.3 | -7.8 | -6.8
CCN(C(=O)CSc1nc2ccccc2o1)C1CCS(=O)(=O)C1 (stereo not drawn) | 2.5 | 2.0 | 1.1 | -10.3 | / | /
COC(=O)C1=C(C(=O)OC)[C@@H]2N(C)c3ccc(OC)cc3[C@@]23C[C@@H](C(=O)OC)N(C(=O)CC(C)C)C3=N1 | 9.6* | 7.1 | 4.5 | 2.6 | -4.0 | 0.9
Cc1nc(SCC(=O)Nc2cc(S(=O)(=O)N3CCOCC3)ccc2Cl)nc(C)c1C | 11.0* | -1.1 | 1.4 | 26.5 | -2.7 | 0.8
Cn1ncc(Br)c1C(=O)NC1CCCCC1 | -1.3 | -2.0 | 1.6 | 5.7 | / | /
COc1ccc(CC(=O)OCC(=O)Nc2ccc(C(=O)Nc3ccc(OC)cc3)cc2)cc1 | -1.8 | -6.6 | -0.2 | -27.3 | / | /
SMILES | PLCg1 inh | PLC-beta3 inh | NTR1 agonist | Arrestin-AP2 inh | PLCgamma1 ctr | PLCbeta3 conf
CCCCN(C)CCCNC(=O)C1(O)c2ccccc2NC(=O)N1c1ccc(Cl)cc1 (stereo not drawn) | 11.7* | 3.7 | -2.5 | -9.5 | -4.6 | -6.7
Nc1cccc(C(=O)Nc2ccc3nc(-c4cccnc4)[nH]c3c2)c1 | 11.6* | 4.5 | 0.7 | 1.8 | -7.4 | -5.1
CCN(CC)S(=O)(=O)c1cccc(-c2nnc(SC(C)C(N)=O)n2CCc2ccccc2)c1 (stereo not drawn) | 7.3 | 2.4 | 0.3 | -6.6 | / | /
COC(=O)C1CN(Cc2ccc(Cl)cc2)CCS(=O)(=O)N1Cc1cn(Cc2ccc(F)cc2)nn1 (stereo not drawn) | 1.6 | 0.8 | / | / | / | /
O=C(NCc1ccccc1)C(=O)NCC(c1ccco1)N1CCOCC1 (stereo not drawn) | / | / | -0.4 | -6.6 | / | /
CC(C)(C)c1cc(CN2CCC(O)CC2)cc(C(C)(C)C)c1O | 10.7* | 1.7 | -0.8 | -10.5 | -3.7 | -22.2
COc1ccc(-n2c(SCC(=O)Nc3cc(C)on3)nc3c([nH]c4ccccc43)c2=O)cc1 | -0.1 | 1.6 | 5.5 | 8.2 | / | /
O=C(NCC(c1ccccc1)c1ccccc1)[C@H](Cc1c[nH]c2ccccc12)NC1(C(=O)NC2CCCCC2)CCCC1 | 2.9 | -2.4 | / | / | / | /
COc1cccc(N2CCN(C(=O)Cn3c(=O)oc4ccccc43)CC2)c1 | 9.8* | -2.3 | -1.6 | -0.1 | -2.9 | -5.5
Nc1[nH]c(C(=O)c2ccccc2)c(-c2ccc3ccccc3c2)c1C(=O)NCc1ccc(-c2ccccc2)cc1 | -13.7 | -17.9 | / | / | / | /
Cc1nn(-c2cc(C(F)(F)F)ccc2Cl)c2nc(C(F)(F)F)[nH]c(=O)c12 | 4.0 | 11.7* | 2.4 | 7.2 | -2.1 | -6.3
CC1(C)CC(=O)C=C(c2ccc(Oc3ccccc3)cc2)C1 | 10.4* | 1.5 | 6.2 | -1.0 | -1.5 | -1.6
Cc1cc(-c2nc(C)c(C(=O)NNS(=O)(=O)c3ccc(Cl)cc3Cl)s2)no1 | -0.9 | -8.5 | 0.0 | 6.7 | / | /
CC(O)[C@H]1CNCCN1CC1(c2ccccc2)CC1 (stereo partly drawn) | 5.1 | 9.7 | -1.3 | -14.3 | / | /
COc1ccc(Cn2ccc3ccc(-c4ccc5ccn(C(=O)c6ccc(C)cc6)c5c4)cc32)cc1 | -45.0 | -58.2 | / | / | / | /
O=C(/C=C/c1cccc([N+](=O)[O-])c1)NCc1cccnc1 | 2.6 | 11.2* | 0.8 | 6.5 | -5.9 | -0.3
S=C(Nc1ccccc1Cl)N1CCC(c2ccccc2)C1 (stereo not drawn) | 10.4* | -0.5 | -1.0 | 20.1 | -1.7 | 1.7
COc1ccc(NS(=O)(=O)c2cc(NC(=O)c3cccnc3Cl)ccc2N2CCCC2)cc1 | 10.0* | 0.2 | -0.7 | 20.5 | 1.7 | -7.0
CC(=O)c1ccc(N2CCC(c3cc(-c4ccc(Cl)cc4Cl)n[nH]3)CC2)c([N+](=O)[O-])c1 | 14.8* | 0.8 | 16.2 | -3.8 | 5.8 | 5.8
COc1ccccc1CCC[C@H](CCS(=O)(=O)C(C)C)CC1CCCCC1 | -1.4 | -2.5 | / | / | / | /
O=C(O)c1ccc(C#Cc2cccc(F)c2)cn1 | -1.3 | -1.1 | / | / | / | /

Assay outcomes as filed in PubChem.
